In brackets after ≈: the same amount, converted by molar mass. Activity calls are given as the source filed them. No cut-off for these calls is given here.
Assays:
Bacillus subtilis [1] = test: Inhibition of DNA synthesis in Bacillus subtilis BD54 at 5 X MIC by [3H]thymidine incorporation assay; type: functional, organism-based
How it was run: (§1)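 Precursors were [methyl-3H]thymidine (DNA), [5-3H]uridine (RNA), L-[4,5-3H]leucine (protein) and N-acetyl-D-[1-3H]glucosamine (cell wall). Samples taken over time, precipitated with equal volume of ice-cold 20% TCA, filtered on glass fibre, and counted. cpm plotted against time.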

Bacillus anthracis [2] = test: Protection against Bacillus anthracis Sterne spores induced cell death in mouse J774A1 cells assessed as live viable cells at 10 uM by Sytox green dye staining assay relative to untreated control; type: functional, J774.A1
Bacillus anthracis [3] = test: microbe, parasite or virus in culture; conditions: Ames
Staphylococcus aureus [4] = test: Antimicrobial activity against methicillin-resistant Staphylococcus aureus clinical isolate by broth microdilution method; type: functional
Enterococcus faecalis [5] = test: Antimicrobial activity against Enterococcus faecalis 29212 clinical isolate by broth microdilution method; type: functional
Enterococcus faecalis [6] = test: Antimicrobial activity against Enterococcus faecalis clinical isolate by broth microdilution method; type: functional
How it was run: (§2)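 Broth microdilution. Log-phase cultures (5 × 10^5 CFU/ml) seeded in 96-well plates with compound from 0 to 20 µM or 1% DMSO control. Incubated at 37°C for 16 to 20 h. Growth read as absorbance at 600 nm.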

Bacillus subtilis [7] = test: Inhibition of RNA synthesis in Bacillus subtilis BD54 at 5 X MIC by [5-3H]uridine incorporation assay; type: functional; how it was run: as §1
[8] = tested on: Mycolicibacterium smegmatis; test: Antimicrobial activity against Mycobacterium smegmatis 19420 by broth microdilution method; type: functional; how it was run: as §2
[9] = Cytotoxicity against human HeLa cells after 3 days by MTS assay in presence of 10% fetal calf serum; type: cell-based
Bacillus anthracis [10] = test: Antimicrobial activity against Bacillus anthracis Ames by broth microdilution method in presence of 10% fetal calf serum; type: functional
Bacillus subtilis [11] = test: Inhibition of cell wall synthesis in Bacillus subtilis BD54 at 5 X MIC by N-acetyl-D-[1-3H] glucosamine incorporation assay; type: functional; how it was run: as §1
Bacillus anthracis [12] = test: Antimicrobial activity against Bacillus anthracis Sterne vegetative cells by broth microdilution method; type: functional
Yersinia pestis = test: Antimicrobial activity against Yersinia pestis by broth microdilution method; type: functional
Bacillus anthracis [13] = test: microbe, parasite or virus in culture; conditions: Ames; remark: listed apart in the source
Klebsiella pneumoniae = test: Antimicrobial activity against Klebsiella pneumoniae 5657 by broth microdilution method; type: functional; how it was run: as §2
Enterococcus faecalis [14] = test: Antimicrobial activity against vancomycin-resistant Enterococcus faecalis ATCC 51575 by broth microdilution method; type: functional
Brevibacillus brevis = test: Antimicrobial activity against Bacillus brevis clinical isolate by broth microdilution method; type: functional; how it was run: as §2
Priestia megaterium = test: Antimicrobial activity against Bacillus megaterium clinical isolate by broth microdilution method; type: functional
Bacillus licheniformis = test: Antimicrobial activity against Bacillus licheniformis clinical isolate by broth microdilution method; type: functional
Burkholderia cepacia = test: Antimicrobial activity against Burkholderia cepacia clinical isolate by broth microdilution method; type: functional; how it was run: as §2
Enterococcus faecium = test: Antimicrobial activity against vancomycin-resistant Enterococcus faecium B42762 by broth microdilution method; type: functional
Bacillus anthracis [15] = test: Inhibition of spore germination in Bacillus anthracis Sterne spores at MIC after 4 hrs; type: functional, organism-based
Burkholderia mallei = test: Antimicrobial activity against Burkholderia mallei ATCC 23344 by broth microdilution method; type: functional
[16] = tested on: Mycolicibacterium smegmatis; test: Antimicrobial activity against Mycobacterium smegmatis 35798 by broth microdilution method; type: functional; how it was run: as §2
Bacillus anthracis [17] = test: Antimicrobial activity against Bacillus anthracis Vollum clinical isolate by broth microdilution method; type: functional
Bacillus subtilis [18] = test: Antimicrobial activity against Bacillus subtilis clinical isolate by broth microdilution method; type: functional
Bacillus pumilus = test: Antimicrobial activity against Bacillus pumilus clinical isolate by broth microdilution method; type: functional; how it was run: as §2
Bacillus anthracis [19] = test: Antimicrobial activity against Bacillus anthracis Sterne spores by broth microdilution method; type: functional
Bacillus anthracis [20] = test: Protection against Bacillus anthracis Sterne spores induced cell death in mouse J774A1 cells assessed as dead cells at 10 uM by Sytox green dye staining assay relative to untreated control; type: functional, J774.A1
Staphylococcus aureus [21] = test: Antimicrobial activity against methicillin-resistant Staphylococcus aureus 1094 by broth microdilution method; type: functional
HeLa = test: Effect on cell membrane integrity in human HeLa cells assessed as lactate dehydrogenase release at 32 times MIC against Staphylococcus aureus by CytoTox ONE homogenous membrane integrity assay; type: cell-based
How it was run: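 Confluent HeLa cells in DMEM treated for 1 h with a range of compound concentrations, 1% DMSO final. […] LDH activity in the supernatant measured by a membrane-integrity kit.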

[22] = tested on: Mycolicibacterium smegmatis; test: Antimicrobial activity against Mycobacterium smegmatis 700009 by broth microdilution method; type: functional; how it was run: as §2
[23] = tested on: Burkholderia thailandensis; test: Antimicrobial activity against Burkholderia thailandensis by broth microdilution method; type: functional
[24] = tested on: Burkholderia pseudomallei; test: Antimicrobial activity against Burkholderia pseudomallei DD503 by broth microdilution method; type: functional
Pseudomonas aeruginosa = test: Antimicrobial activity against Pseudomonas aeruginosa PAO1 by broth microdilution method; type: functional; how it was run: as §2
Escherichia coli = test: Antimicrobial activity against Escherichia coli J53 clinical isolate by broth microdilution method; type: functional
Staphylococcus aureus [25] = test: Antimicrobial activity against Staphylococcus aureus ATCC 25923 by broth microdilution method; type: functional; how it was run: as §2
Staphylococcus aureus [26] = test: Antimicrobial activity against Staphylococcus aureus by broth microdilution method; type: functional; how it was run: as §2
Bacillus subtilis [27] = test: Inhibition of protein synthesis in Bacillus subtilis BD54 at 5 X MIC by L-[4,5-3H]leucine incorporation assay; type: functional, organism-based; how it was run: as §1
Bacillus anthracis [28] = test: Inhibition of spore outgrowth in Bacillus anthracis Sterne spores assessed as reduction in bacterial CFU count at 0.1 ug/ml after 4 hrs relative to untreated control; type: functional, organism-based

## c1cc2cc(-c3ccc4cc(C5=NCCN5)[nH]c4c3)[nH]c2cc1C1=NCCN1
Bacillus subtilis [1]
  inhibition: Active
Bacillus anthracis [2]
  Activity: 89%
Bacillus anthracis [3]
  MBC: 0.5 µg/mL (≈ 1.36 µM)
  MIC: 0.3 µg/mL (≈ 0.814 µM)
Staphylococcus aureus [4]
  MIC: 2.2 µg/mL (≈ 5.97 µM)
Enterococcus faecalis [5]
  MIC: 0.3 µg/mL (≈ 0.814 µM)
Enterococcus faecalis [6]
  MIC: 2.2 µg/mL (≈ 5.97 µM)
Bacillus subtilis [7]
  inhibition (INH): 40%
[8]
  MIC: 0.2 µg/mL (≈ 0.543 µM)
[9]
  CC50 at 72 h: 33 µg/mL
Bacillus anthracis [10]
  MIC: 0.3 µg/mL
Bacillus subtilis [11]
  inhibition (INH): 40%
Bacillus anthracis [12]
  MIC: 1.1 µg/mL (≈ 2.99 µM)
Yersinia pestis
  MIC: 7.4 µg/mL (≈ 20.1 µM)
Bacillus anthracis [13]
  MBC: 2.2 µg/mL (≈ 5.97 µM)
  MIC: 1.1 µg/mL (≈ 2.99 µM)
Klebsiella pneumoniae
  MIC: 0.4 µg/mL (≈ 1.09 µM)
Enterococcus faecalis [14]
  MIC: 0.5 µg/mL (≈ 1.36 µM)
Brevibacillus brevis
  MIC: 0.3 µg/mL (≈ 0.814 µM)
Priestia megaterium
  MIC: 0.6 µg/mL (≈ 1.63 µM)
Bacillus licheniformis
  MIC: 2.2 µg/mL (≈ 5.97 µM)
Burkholderia cepacia
  MIC: 4.4 µg/mL (≈ 11.9 µM)
Enterococcus faecium
  MIC: 0.2 µg/mL (≈ 0.543 µM)
Bacillus anthracis [15]
  inhibition: inactive
Burkholderia mallei
  MIC: 1.8 µg/mL (≈ 4.89 µM)
[16]
  MIC: < 0.1 µg/mL
Bacillus anthracis [17]
  MBC: 1.1 µg/mL (≈ 2.99 µM)
  MIC: 0.6 µg/mL (≈ 1.63 µM)
Bacillus subtilis [18]
  MIC: 0.6 µg/mL (≈ 1.63 µM)
Bacillus pumilus
  MIC: 0.1 µg/mL (≈ 0.271 µM)
Bacillus anthracis [19]
  MIC: 0.6 µg/mL (≈ 1.63 µM)
Bacillus anthracis [20]
  Activity: 11%
Staphylococcus aureus [21]
  MIC: 0.3 µg/mL (≈ 0.814 µM)
HeLa
  Activity: Non-toxic
[22]
  MIC: 0.3 µg/mL (≈ 0.814 µM)
[23]
  MIC: 18 µg/mL (≈ 48.9 µM)
[24]
  MIC: 1.8 µg/mL (≈ 4.89 µM)
Pseudomonas aeruginosa
  MIC: 25 µg/mL (≈ 67.9 µM)
Escherichia coli
  MIC: 1.1 µg/mL (≈ 2.99 µM)
Staphylococcus aureus [25]
  MIC: 0.3 µg/mL (≈ 0.814 µM)
Staphylococcus aureus [26]
  MIC: 1.1 µg/mL (≈ 2.99 µM)

## O=C(O)c1cn(C2CC2)c2cc(N3CCNCC3)c(F)cc2c1=O [CIPROFLOXACIN]
Bacillus subtilis [1]
  inhibition: Active
Bacillus subtilis [7]
  inhibition: Active
[8]
  MIC: 0.1 µg/mL (≈ 0.302 µM)
Bacillus subtilis [27]
  inhibition: Active
Bacillus subtilis [11]
  inhibition: Active
Klebsiella pneumoniae
  MIC: 0.2 µg/mL (≈ 0.604 µM)
Enterococcus faecalis [14]
  MIC: 0.6 µg/mL (≈ 1.81 µM)
Enterococcus faecium
  MIC: 20 µg/mL (≈ 60.4 µM)
[16]
  MIC: 0.2 µg/mL (≈ 0.604 µM)
Staphylococcus aureus [21]
  MIC: 5 µg/mL (≈ 15.1 µM)
[22]
  MIC: 0.4 µg/mL (≈ 1.21 µM)
Bacillus anthracis [28]
  inhibition: Active
Pseudomonas aeruginosa
  MIC: 0.1 µg/mL (≈ 0.302 µM)
Staphylococcus aureus [25]
  MIC: 0.3 µg/mL (≈ 0.905 µM)
